Assay results taken from ChEMBL document CHEMBL1138354, “2-(2'-((dimethylamino)methyl)-4'-(fluoroalkoxy)-phenylthio)benzenamine derivatives as serotonin transporter imaging agents” (J Med Chem, 2007).

Tests used:
Nucleic Acid [1] = test: Ratio of drug level in hypothalamus to cerebellum in rat after 120 mins; type: ADME, tissue-based; conditions: in vivo, 2 h
Summary of the method: (§1)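 Rats, 3 per group, given ¹⁸F tracer (10–100 μCi, 0.2 ml sterile water with 1 mg/mL BSA) into the femoral vein under isoflurane. Brain regions, including hypothalamus, striatum and cerebellum, dissected, weighed and counted. % dose/g calculated against a 1% diluted aliquot of the dose. Region/cerebellum ratio is region %dose/g divided by cerebellum %dose/g. SD of the ratio propagated from both means and SDs.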

Lung [2] = test: Biodistribution in iv dosed rat lungs after 30 mins; type: ADME, organism-based; conditions: in vivo, 0.5 h
Summary of the method: (§2)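 [18F]-labeled tracer was given to rats under isoflurane anesthesia: 0.2 ml sterile water with 1 mg/mL BSA and 10–100 μCi, into the femoral vein. Three rats per group. Animals were killed by cervical dislocation under anesthesia at the stated time. Organs were removed, weighed and counted. Uptake was calculated as percent dose against a 1% aliquot of the injected dose counted alongside.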

Brain [3] = test: Biodistribution in iv dosed rat brain after 30 mins; type: ADME, organism-based; conditions: in vivo, 0.5 h; summary of the method: as §2
Nucleic Acid [4] = test: Ratio of drug level in hypothalamus to cerebellum in rat after 30 mins; type: ADME, tissue-based; conditions: in vivo, 0.5 h; summary of the method: as §1
Zone of skin [5] = test: Biodistribution in iv dosed rat skin after 2 mins; type: ADME, organism-based; conditions: in vivo
Zone of skin [6] = test: Biodistribution in iv dosed rat skin after 30 mins; type: ADME, organism-based; conditions: in vivo, 0.5 h
Summary of the method: (§3)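 Rats, 3 per group, under isoflurane. ¹⁸F tracer (10–100 μCi) in 0.2 ml sterile water with 1 mg/mL BSA injected into the femoral vein. Killed by cervical dislocation under anesthesia at the stated time. Organs removed, weighed and counted. % dose/organ calculated against counts of a 1% diluted aliquot of the injected dose.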

Zone of skin [7] = test: Biodistribution in iv dosed rat skin after 60 mins; type: ADME, organism-based; conditions: in vivo, 1 h
Zone of skin [8] = test: Biodistribution in iv dosed rat skin after 120 mins; type: ADME, organism-based; conditions: in vivo, 2 h; summary of the method: as §3
Zone of skin [9] = test: Biodistribution in iv dosed rat skin after 240 mins; type: ADME, organism-based; conditions: in vivo, 4 h
Blood [10] = test: Biodistribution in iv dosed rat blood after 2 mins; type: ADME, organism-based; conditions: in vivo; summary of the method: as §2
Blood [11] = test: Biodistribution in iv dosed rat blood after 60 mins; type: ADME, organism-based; conditions: in vivo, 1 h; summary of the method: as §2
Blood [12] = test: Biodistribution in iv dosed rat blood after 120 mins; type: ADME, organism-based; conditions: in vivo, 2 h; summary of the method: as §2
Heart [13] = test: Biodistribution in iv dosed rat heart after 2 mins; type: ADME, organism-based; conditions: in vivo; summary of the method: as §2
Heart [14] = test: Biodistribution in iv dosed rat heart after 30 mins; type: ADME, organism-based; conditions: in vivo, 0.5 h; summary of the method: as §2
Heart [15] = test: Biodistribution in iv dosed rat heart after 60 mins; type: ADME, organism-based; conditions: in vivo, 1 h; summary of the method: as §2
Heart [16] = test: Biodistribution in iv dosed rat heart after 120 mins; type: ADME, organism-based; conditions: in vivo, 2 h; summary of the method: as §2
Heart [17] = test: Biodistribution in iv dosed rat heart after 240 mins; type: ADME, organism-based; conditions: in vivo, 4 h; summary of the method: as §2
Lung [18] = test: Biodistribution in iv dosed rat lungs after 2 mins; type: ADME, organism-based; conditions: in vivo; summary of the method: as §2
Lung [19] = test: Biodistribution in iv dosed rat lungs after 60 mins; type: ADME, organism-based; conditions: in vivo, 1 h; summary of the method: as §2
Liver [20] = test: Biodistribution in iv dosed rat liver after 2 mins; type: ADME, organism-based; conditions: in vivo; summary of the method: as §2
Liver [21] = test: Biodistribution in iv dosed rat liver after 30 mins; type: ADME, organism-based; conditions: in vivo, 0.5 h; summary of the method: as §2
Liver [22] = test: Biodistribution in iv dosed rat liver after 60 mins; type: ADME, organism-based; conditions: in vivo, 1 h; summary of the method: as §2
Liver [23] = test: Biodistribution in iv dosed rat liver after 240 mins; type: ADME, organism-based; conditions: in vivo, 4 h; summary of the method: as §2
Spleen [24] = test: Biodistribution in iv dosed rat spleen after 30 mins; type: ADME, organism-based; conditions: in vivo, 0.5 h; summary of the method: as §3
Spleen [25] = test: Biodistribution in iv dosed rat spleen after 60 mins; type: ADME, organism-based; conditions: in vivo, 1 h
Spleen [26] = test: Biodistribution in iv dosed rat spleen after 120 mins; type: ADME, organism-based; conditions: in vivo, 2 h; summary of the method: as §3
Kidney [27] = test: Biodistribution in iv dosed rat kidney after 30 mins; type: ADME, organism-based; conditions: in vivo, 0.5 h; summary of the method: as §2
Kidney [28] = test: Biodistribution in iv dosed rat kidney after 60 mins; type: ADME, organism-based; conditions: in vivo, 1 h; summary of the method: as §2
Kidney [29] = test: Biodistribution in iv dosed rat kidney after 120 mins; type: ADME, organism-based; conditions: in vivo, 2 h; summary of the method: as §2
Kidney [30] = test: Biodistribution in iv dosed rat kidney after 240 mins; type: ADME, organism-based; conditions: in vivo, 4 h; summary of the method: as §2
Muscle tissue [31] = test: Biodistribution in iv dosed rat muscle after 2 mins; type: ADME, organism-based; conditions: in vivo; summary of the method: as §2
Muscle tissue [32] = test: Biodistribution in iv dosed rat muscle after 60 mins; type: ADME, organism-based; conditions: in vivo, 1 h; summary of the method: as §2
Muscle tissue [33] = test: Biodistribution in iv dosed rat muscle after 120 mins; type: ADME, organism-based; conditions: in vivo, 2 h; summary of the method: as §2
Bone [34] = test: Biodistribution in iv dosed rat bone after 2 mins; type: ADME, organism-based, Bone element; conditions: in vivo; summary of the method: as §2
Bone [35] = test: Biodistribution in iv dosed rat bone after 30 mins; type: ADME, organism-based, Bone element; conditions: in vivo, 0.5 h; summary of the method: as §2
Bone [36] = test: Biodistribution in iv dosed rat bone after 60 mins; type: ADME, organism-based, Bone element; conditions: in vivo, 1 h; summary of the method: as §2
Bone [37] = test: Biodistribution in iv dosed rat bone after 120 mins; type: ADME, organism-based, Bone element; conditions: in vivo, 2 h; summary of the method: as §2
Bone [38] = test: Biodistribution in iv dosed rat bone after 240 mins; type: ADME, organism-based, Bone element; conditions: in vivo, 4 h; summary of the method: as §2
Brain [39] = test: Biodistribution in iv dosed rat brain after 60 mins; type: ADME, organism-based; conditions: in vivo, 1 h; summary of the method: as §2
Cortex = test: Biodistribution in iv dosed rat cortex assessed as radioactivity after 240 mins; type: ADME, organism-based; conditions: in vivo, 4 h
Summary of the method: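 Rats received the [18F] tracer under isoflurane anesthesia: 0.2 ml sterile water with 1 mg/mL BSA and 10–100 μCi, into the femoral vein. Three rats per group. After cervical dislocation under anesthesia, the cortex was dissected, weighed and gamma-counted. Percent dose/g was calculated against a 100-fold diluted aliquot of the injected dose.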

Striatum [40] = test: Biodistribution in iv dosed rat striatum assessed as radioactivity after 2 mins; type: ADME, organism-based; conditions: in vivo
Striatum [41] = test: Biodistribution in iv dosed rat striatum assessed as radioactivity after 60 mins; type: ADME, organism-based; conditions: in vivo, 1 h
Striatum [42] = test: Biodistribution in iv dosed rat striatum assessed as radioactivity after 120 mins; type: ADME, organism-based; conditions: in vivo, 2 h
Striatum [43] = test: Biodistribution in iv dosed rat striatum assessed as radioactivity after 240 mins; type: ADME, organism-based; conditions: in vivo, 4 h
Nucleic Acid [44] = test: Ratio of drug level in hypothalamus to cerebellum in rat assessed as radioactivity after 60 mins; type: ADME, tissue-based; conditions: in vivo, 1 h
Nucleic Acid [45] = test: Ratio of drug level in hypothalamus to cerebellum in rat assessed as radioactivity after 240 mins; type: ADME, tissue-based; conditions: in vivo, 4 h
Nucleic Acid [46] = test: Ratio of drug level in hippocampus to cerebellum in rat assessed as radioactivity after 2 mins; type: ADME, tissue-based; conditions: in vivo
Nucleic Acid [47] = test: Ratio of drug level in hippocampus to cerebellum in rat assessed as radioactivity after 30 mins; type: ADME, tissue-based; conditions: in vivo, 0.5 h
Summary of the method: (§4)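 Groups of three normal rats under isoflurane received the [18F] tracer (10–100 μCi in 0.2 ml sterile water containing 1 mg/mL BSA) into the femoral vein. They were killed by cervical dislocation under anesthesia at the stated time. Cortex, striatum, hippocampus, hypothalamus and cerebellum were dissected, weighed and gamma-counted. %dose/g was set against a 100-fold diluted dose aliquot, and each region was divided by cerebellum.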

Nucleic Acid [48] = test: Ratio of drug level in hippocampus to cerebellum in rat assessed as radioactivity after 60 mins; type: ADME, tissue-based; conditions: in vivo, 1 h
Nucleic Acid [49] = test: Ratio of drug level in hippocampus to cerebellum in rat assessed as radioactivity after 120 mins; type: ADME, tissue-based; conditions: in vivo, 2 h; summary of the method: as §4
Nucleic Acid [50] = test: Ratio of drug level in cortex to cerebellum in rat assessed as radioactivity after 30 mins; type: ADME, tissue-based; conditions: in vivo, 0.5 h; summary of the method: as §4
Nucleic Acid [51] = test: Ratio of drug level in cortex to cerebellum in rat assessed as radioactivity after 60 mins; type: ADME, tissue-based; conditions: in vivo, 1 h
Nucleic Acid [52] = test: Ratio of drug level in cortex to cerebellum in rat assessed as radioactivity after 120 mins; type: ADME, tissue-based; conditions: in vivo, 2 h; summary of the method: as §4
Nucleic Acid [53] = test: Ratio of drug level in cortex to cerebellum in rat assessed as radioactivity after 240 mins; type: ADME, tissue-based; conditions: in vivo, 4 h
Nucleic Acid [54] = test: Ratio of drug level in striatum to cerebellum in rat assessed as radioactivity after 2 mins; type: ADME, tissue-based; conditions: in vivo
Nucleic Acid [55] = test: Ratio of drug level in striatum to cerebellum in rat assessed as radioactivity after 30 mins; type: ADME, tissue-based; conditions: in vivo, 0.5 h; summary of the method: as §4
Nucleic Acid [56] = test: Ratio of drug level in striatum to cerebellum in rat assessed as radioactivity after 120 mins; type: ADME, tissue-based; conditions: in vivo, 2 h; summary of the method: as §4
Lung [57] = test: Biodistribution in iv dosed rat lungs after 240 mins; type: ADME, organism-based; conditions: in vivo, 4 h; summary of the method: as §2
[58] = Partition coefficient, log P at pH 7.4; type: physicochemical; conditions: octanol/water

CN(C)Cc1cc(OCC[18F])ccc1Sc1ccccc1N
Ratio (Nucleic Acid [1]): 7.83
Drug uptake (Lung [2]): 2.25 %ID
Drug uptake (Brain [3]): 1.85 %ID
Ratio (Nucleic Acid [4]): 3.79
Drug uptake (Zone of skin [5]): 8.78 %ID
Drug uptake (Zone of skin [6]): 8.66 %ID
Drug uptake (Zone of skin [7]): 8.44 %ID
Drug uptake (Zone of skin [8]): 4.32 %ID
Drug uptake (Zone of skin [9]): 3.77 %ID
Drug uptake (Blood [10]): 11.86 %ID
Drug uptake (Blood [11]): 3.1 %ID
Drug uptake (Blood [12]): 4.06 %ID
Drug uptake (Heart [13]): 0.95 %ID
Drug uptake (Heart [14]): 0.17 %ID
Drug uptake (Heart [15]): 0.12 %ID
Drug uptake (Heart [16]): 0.09 %ID
Drug uptake (Heart [17]): 0.04 %ID
Drug uptake (Lung [18]): 13.21 %ID
Drug uptake (Lung [19]): 1.4 %ID
Drug uptake (Liver [20]): 9.9 %ID
Drug uptake (Liver [21]): 4.24 %ID
Drug uptake (Liver [22]): 3.74 %ID
Drug uptake (Liver [23]): 2.26 %ID
Drug uptake (Spleen [24]): 0.65 %ID
Drug uptake (Spleen [25]): 0.35 %ID
Drug uptake (Spleen [26]): 0.26 %ID
Drug uptake (Kidney [27]): 4.56 %ID
Drug uptake (Kidney [28]): 4.04 %ID
Drug uptake (Kidney [29]): 2.66 %ID
Drug uptake (Kidney [30]): 1.94 %ID
Drug uptake (Muscle tissue [31]): 16.55 %ID
Drug uptake (Muscle tissue [32]): 8.24 %ID
Drug uptake (Muscle tissue [33]): 4.24 %ID
Drug uptake (Bone [34]): 8.67 %ID
Drug uptake (Bone [35]): 7.11 %ID
Drug uptake (Bone [36]): 4.87 %ID
Drug uptake (Bone [37]): 2.92 %ID
Drug uptake (Bone [38]): 3.3 %ID
Drug uptake (Brain [39]): 1.21 %ID
Drug uptake (Cortex): 0.07 % ID/g
Drug uptake (Striatum [40]): 1.01 % ID/g
Drug uptake (Striatum [41]): 0.7 % ID/g
Drug uptake (Striatum [42]): 0.36 % ID/g
Drug uptake (Striatum [43]): 0.08 % ID/g
Ratio (Nucleic Acid [44]): 5.52
Ratio (Nucleic Acid [45]): 6.58
Ratio (Nucleic Acid [46]): 1.19
Ratio (Nucleic Acid [47]): 2.59
Ratio (Nucleic Acid [48]): 3.75
Ratio (Nucleic Acid [49]): 3.71
Ratio (Nucleic Acid [50]): 3.26
Ratio (Nucleic Acid [51]): 4.78
Ratio (Nucleic Acid [52]): 4.6
Ratio (Nucleic Acid [53]): 2.44
Ratio (Nucleic Acid [54]): 1.22
Ratio (Nucleic Acid [55]): 2.69
Ratio (Nucleic Acid [56]): 3.85
Drug uptake (Lung [57]): 0.33 %ID
logD [58]: 2.15
